Source: PubChem BioAssay
PHOSPHO1 block = PubChem AID 1565. Phosphoethanolamine/phosphocholine phosphatase (Homo sapiens), Q8TCT1. recombinant PHOSPHO1, absorbance phosphatase assay. inhibition, % at 13.3 µM. 290,000 compounds, 1.1% hits; in the data active = inhibition above about 60%
KCNQ1 block = inhibitors of human KCNQ1 channel, primary screen, cell-based, thallium flux, high-throughput. Potassium voltage-gated channel subfamily KQT member 1 (Homo sapiens), P51787. CHO-K1 KCNQ1, FluxOR thallium flux fluorescence; active compounds read high. B-score at 10 µM. 310,000 compounds, 1.3% hits;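 active = compounds whose thallium flux B-score, printed positive for inhibition, exceeds three library SD while starting fluorescence stays within three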;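 note: channel opened by potassium depolarization with thallium stimulus after 20 min compound exposure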
KCNK3 inh = human KCNK3 channel inhibitors, primary screen, CHO cells, FluxOR thallium flux, B-score; Potassium channel subfamily K member 3 (Homo sapiens), O14649; AID 602410, 2012; 340,000 compounds, 0.84% hits; B-score at 10 µM; FluxOR fluorescence; active compounds read low;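 active = B-score under library mean minus 4 SD, starting fluorescence ratio at most library mean plus 5 SD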;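 note: more negative B-score means stronger inhibition of thallium flux through KCNK3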
hERG rescue = hERG rescue from dofetilide block, primary screen, cell-based, CHO-hERG, FluxOR thallium flux, dofetilide IC70. Voltage-gated inwardly rectifying potassium channel KCNH2 (Homo sapiens), Q12809. dofetilide IC70 present. activation (rescue from dofetilide block), less the hit threshold, % at 10 µM. 310,000 compounds, 0.51% hits;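 active = activation above the mean of controls blocked by dofetilide plus 5 SD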;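 note: thallium influx through hERG after potassium depolarization seen as dye fluorescence rise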
KCNK9 inh = KCNK9 potassium channel inhibitors, primary screen, HEK293 cells, thallium flux; Potassium channel subfamily K member 9 (Homo sapiens), Q9NPC2; FluxOR thallium flux fluorescence; active compounds read low; B-score at 10 µM; 310,000 compounds, 1.2% hits;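 active = ratio B-score over 3 SD below the library mean, with starting fluorescence within 5 SD of its mean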;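 note: negative B-score means less thallium flux so channel inhibition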
KCNQ1 act = potentiators or activators of KCNQ1 channel, primary screen, cell-based, thallium flux, high-throughput; 310,000 compounds, 0.35% hits; B-score at 10 µM; CHO-K1 KCNQ1, thallium flux FluxOR fluorescence; active compounds read high; AID 2648, 2010; Potassium voltage-gated channel subfamily KQT member 1 (Homo sapiens), P51787;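 active = fluorescence ratio B-score, a plate-corrected score, at least three library SD, with initial intensity B-score within 5 SD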
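Assay system: stable KCNQ1 CHO-K1 line; medium: assay buffer, equal DMSO in all wells; timing: 90 min dye loading and 20 min compound exposure, both at room temperature; technique: kinetic FluxOR thallium fluorescence, 10-s 1-Hz baseline, 110-s post-stimulus read; read-out basis: B score of baseline-normalized fluorescence ratio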
KCNK9 block conf = KCNK9 potassium channel inhibitors, confirmation, HEK293 cells, thallium flux, duplicate | 4,900 compounds, 43% hits | AID 492992, 2010 | FluxOR thallium flux fluorescence | shares compounds with KCNK9 inh | inhibition, % at 10 µM;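 active = thallium signal inhibited by more than 5 SD of the compound-free buffer control wells, on both duplicate plates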;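 note: 0% = assay buffer control wells without compound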
Kir21 sel = mouse Kir2.1 channel inhibition, confirmation, selectivity assay for KCNK9 modulator project, cell-based, HEK293, thallium flux. inhibition, % at 10 µM. Kir2.1 cells, FluxOR thallium flux fluorescence. shares compounds with KCNK9 inh. 4,900 compounds, 4% hits;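 active = thallium signal drop more than 5 SD beyond the mean of the no-compound control wells, seen in both duplicate plates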;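 note: signal is fluorescence rise after thallium addition divided by baseline fluorescence; plate controls were assay buffer only for no effect and full block by chlorpromazine control for full effect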
Target sequence (P35561 whole entry, looked up): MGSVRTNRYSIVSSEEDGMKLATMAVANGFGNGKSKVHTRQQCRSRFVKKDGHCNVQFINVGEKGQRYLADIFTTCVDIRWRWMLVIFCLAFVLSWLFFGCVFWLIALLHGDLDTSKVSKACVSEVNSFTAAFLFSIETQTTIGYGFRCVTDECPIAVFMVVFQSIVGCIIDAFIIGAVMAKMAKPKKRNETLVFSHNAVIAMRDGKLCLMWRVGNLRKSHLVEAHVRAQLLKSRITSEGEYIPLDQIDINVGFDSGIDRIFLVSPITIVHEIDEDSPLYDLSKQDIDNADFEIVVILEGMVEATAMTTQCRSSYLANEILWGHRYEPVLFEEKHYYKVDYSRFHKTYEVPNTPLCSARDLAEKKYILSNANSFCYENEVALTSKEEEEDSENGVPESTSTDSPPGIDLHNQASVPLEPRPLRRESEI
KCNK9 uninduced = thallium flux in non-induced HEK293 cells, confirmation, counter-screen for KCNK9 inhibitor project, cell-based, second counter screen, non-induced KCNK9-HEK293; shares compounds with KCNK9 inh; FluxOR thallium flux; inhibition, % at 10 µM; 4,900 compounds, 40% hits; AID 492997, 2010;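 active = thallium signal drop beyond 5 SD of the untreated control mean, on both duplicate plates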;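 note: plate controls were buffer only IC0 wells for no effect and SID17386958 at its maximal inhibitory level for full effect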
Starred values were filed as active, the others as inactive. A selection: hits, their analogues and other compounds. The true share with any hit is near 4%.

Results for O=C(C1CCC(=O)N1Cc1ccccc1Cl)N1CCN(c2cccc(Cl)c2)CC1 (configuration not stated) ?
PHOSPHO1 block: 3.8; KCNQ1 block: inactive; KCNK3 inh: inactive; hERG rescue: -14.0; KCNK9 inh: inactive; KCNQ1 act: inactive

How did CC(C)C1C(=O)CC(c2ccccc2)NC1c1ccccc1 (configuration not stated) do in these assays?
PHOSPHO1 block: 5.3; KCNQ1 block: inactive; KCNK3 inh: inactive; hERG rescue: -5.5; KCNK9 inh: -11*; KCNQ1 act: inactive; KCNK9 block conf: 40.0%*; Kir21 sel: inactive; KCNK9 uninduced: inactive

How did CCNC(=S)N/N=C(\C)c1ccc2ccccc2c1 do in these assays?
PHOSPHO1 block: 15.0; KCNQ1 block: inactive; hERG rescue: -5.5; KCNK9 inh: inactive; KCNQ1 act: inactive

Results for O=C(O)C1Cc2ccccc2CN1C(=O)c1ccccc1Cl (configuration not stated) ?
PHOSPHO1 block: 2.2; KCNQ1 block: inactive; KCNK3 inh: inactive; hERG rescue: -4.8; KCNK9 inh: inactive; KCNQ1 act: inactive

What do the screens show for `CCn1cc(C(=O)O)c(=O)c2cc(Br)ccc21`?
PHOSPHO1 block: -15.3; KCNQ1 block: inactive; KCNK3 inh: inactive; hERG rescue: -11.6; KCNK9 inh: inactive; KCNQ1 act: inactive

Results for Cc1noc(NS(=O)(=O)c2ccc(NC(=O)Nc3ccc(Cl)c(Cl)c3)cc2)c1C ?
PHOSPHO1 block: -10.5; KCNQ1 block: inactive; KCNK3 inh: inactive; hERG rescue: -14.4; KCNK9 inh: inactive; KCNQ1 act: inactive; KCNK9 block conf: inactive; Kir21 sel: inactive; KCNK9 uninduced: inactive

Results for CCCCN(CCCC)c1ccc(C(=O)c2ccccc2C(=O)O)c(O)c1 ?
PHOSPHO1 block: 37.3; KCNQ1 block: inactive; KCNK3 inh: inactive; hERG rescue: -26.5; KCNK9 inh: inactive; KCNQ1 act: 18*; KCNK9 block conf: inactive; Kir21 sel: inactive; KCNK9 uninduced: inactive

How did CC(C)(C)OC(=O)COc1cc(O)c2c(=O)cc(-c3ccccc3)oc2c1 do in these assays?
PHOSPHO1 block: -4.5; KCNQ1 block: 10*; KCNK3 inh: inactive; hERG rescue: -9.5; KCNK9 inh: -11.5*; KCNQ1 act: inactive; KCNK9 block conf: 43.0%*; Kir21 sel: inactive; KCNK9 uninduced: 34.0%*

Results for N#Cc1ccccc1CSc1nc(N2CCCCC2)nc(N2CCCCC2)n1 ?
PHOSPHO1 block: -0.6; KCNQ1 block: inactive; KCNK3 inh: inactive; hERG rescue: -10.6; KCNK9 inh: inactive; KCNQ1 act: inactive; KCNK9 block conf: inactive; Kir21 sel: inactive; KCNK9 uninduced: inactive

What do the screens show for `Cc1cccc(C)c1OCC(O)CN1CCC(CN2C(=O)c3cccc4cccc(c34)C2=O)CC1` (configuration not stated)?
PHOSPHO1 block: -24.5; KCNQ1 block: inactive; KCNK3 inh: inactive; hERG rescue: -21.8; KCNK9 inh: inactive; KCNQ1 act: inactive; KCNK9 block conf: inactive; Kir21 sel: inactive; KCNK9 uninduced: inactive
